ChEMBL document CHEMBL1125311, “Inhibition of human leukocyte elastase. 4. Selection of a substituted cephalosporin (L-658,758) as a topical aerosol” (J Med Chem, 1992)

Tests used:
[1] = target: T1, Neutrophil elastase (Homo sapiens) (UniProt P08246)
T1 sequence (whole entry): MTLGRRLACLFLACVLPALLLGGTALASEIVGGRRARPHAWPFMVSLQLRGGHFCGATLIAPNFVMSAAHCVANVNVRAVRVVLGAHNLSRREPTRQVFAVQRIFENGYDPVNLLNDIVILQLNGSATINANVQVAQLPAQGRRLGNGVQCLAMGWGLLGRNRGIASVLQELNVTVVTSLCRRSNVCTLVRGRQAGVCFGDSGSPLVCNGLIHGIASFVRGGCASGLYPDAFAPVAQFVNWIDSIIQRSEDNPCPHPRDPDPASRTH

Cricetinae gen. sp. [2] = test: Compound was evaluated in vivo for inhibition of HLE-induced hemorrhage in hamster lung at 100 microg, 30 min after administration; type: functional, Cricetulus griseus
How it was run: (§1)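 Hamster, intratracheal dosing of compound (per animal) 30 min before IT instillation of 50 μg HLE (50 units in Experimental); hemorrhage read 3 h later: lungs lavaged with saline, hemoglobin in lavage measured at 414 nm. Percent inhibition from drug-treated vs vehicle-treated hemorrhage; three animals per dose and time. Titration at 100, 30, 10, 3 μg/animal gives ED50.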

[3] = Half-life value of the compound.; type: ADME
How it was run: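 Chemical stability: compound dissolved at 1 mg/mL in 0.5 M MOPS, pH 8.0, held at 25 °C in capped vial; aliquots quenched in 2% aqueous TFA and analysed by reverse-phase HPLC over one to two half-lives. Peak areas fit to first-order decay F(t)=A/2^(t/t1/2) to give t1/2.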

Cricetinae gen. sp. [4] = test: Compound was evaluated in vivo for inhibition of HLE-induced hemorrhage in hamster lung at 10 ug 30 min after administration prior to HLE; type: functional, Cricetulus griseus
How it was run: as §1

Cricetinae gen. sp. [5] = test: Compound was evaluated in vivo for inhibition of HLE-induced hemorrhage in hamster lung at 200 microg 4 hr after administration prior to HLE; type: functional, Cricetulus griseus
How it was run: (§2)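 Hamster duration protocol: 200 μg/animal given intratracheally 60, 120, 180 or 240 min before IT HLE instillation; hemorrhage scored after 3 h as hemoglobin (414 nm) in saline lung lavage, relative to vehicle-treated animals; three animals per point. T50 taken as time at which 50% inhibition is still obtained.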

Cricetinae gen. sp. [6] = test: Compound was evaluated in vivo for inhibition of HLE-induced hemorrhage in hamster lung at 30 ug 30 min after administration prior to HLE; type: functional, Cricetulus griseus
How it was run: as §1

Cricetinae gen. sp. [7] = test: Compound was evaluated in vivo for inhibition of HLE-induced hemorrhage in hamster lung at 100 microg 30 min after administration prior to HLE; type: functional, Cricetulus griseus
How it was run: as §1

Cricetinae gen. sp. [8] = test: Inhibitory activity against Human Leukocyte Elastase by Lung Hemorrhage assay (Effective dose at 15 microg); type: functional, Cricetulus griseus
Cricetinae gen. sp. [9] = test: Compound was evaluated in vivo for inhibition of HLE-induced hemorrhage in hamster lung at 200 microg 3h after administration prior to HLE; type: functional, Cricetulus griseus
How it was run: as §2

Cricetinae gen. sp. [10] = test: Compound was evaluated in vivo for inhibition of HLE-induced hemorrhage in hamster lung at 200 microg 1 hr after administration prior to HLE; type: functional, Cricetulus griseus
How it was run: as §2

Cricetinae gen. sp. [11] = test: Compound was evaluated in vivo for inhibition of HLE-induced hemorrhage in hamster lung at 200 microg 2 hr after administration prior to HLE; type: functional, Cricetulus griseus
How it was run: as §2

Neutrophil elastase [12] = target: T2, Neutrophil elastase (Homo sapiens, UniProt P08246); test: Inhibitory activity against Human Leukocyte Elastase
T2 sequence (P08246 whole entry): T1 sequence (whole entry)

Cricetinae gen. sp. [13] = test: Inhibitory activity against Human Leukocyte Elastase by Lung Hemorrhage assay (at 30 min); type: functional, Cricetulus griseus
How it was run: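 Hamster, intratracheal: test compound 100 μg/animal given 30 min before IT instillation of HLE (50 μg; text also says 50 units). Hemorrhage read 3 h after HLE: lungs lavaged with saline, hemoglobin measured at 414 nm. Percent inhibition from hemorrhage in drug-treated vs vehicle-treated animals; mean of three animals per dose and time.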

Cricetinae gen. sp. [14] = test: Inhibitory activity against Human Leukocyte Elastase by Lung Hemorrhage assay ( at 200 ug/animal); type: functional, Cricetulus griseus
How it was run: as §2

Cricetinae gen. sp. [15] = test: Compound was evaluated in vivo for inhibition of HLE-induced hemorrhage in hamster lung at 100 microg, 30 min after administration prior to HLE; type: functional, Cricetulus griseus
How it was run: as §1

Cricetinae gen. sp. [16] = test: Compound was evaluated in vivo for inhibition of HLE-induced hemorrhage in hamster lung at 10microg, 30 min after administration prior to HLE; type: functional, Cricetulus griseus
How it was run: as §1

Cricetinae gen. sp. [17] = test: Compound was evaluated in vivo for inhibition of HLE-induced hemorrhage in hamster lung at 30microg, 30 min after administration prior to HLE; type: functional, Cricetulus griseus
How it was run: as §1

Neutrophil elastase [18] = target: T2, Neutrophil elastase; test: In vitro inhibitory activity against human leukocyte elastase
Cricetinae gen. sp. [19] = test: Compound was evaluated in vivo for inhibition of HLE-induced hemorrhage in hamster lung at 200 microg, 2 hr after administration prior to HLE; type: functional, Cricetulus griseus
How it was run: as §2

Cricetinae gen. sp. [20] = test: Compound was evaluated in vivo for inhibition of HLE-induced hemorrhage in hamster lung at 30 microg, 30 min after administration prior to HLE
Cricetinae gen. sp. [21] = test: Compound was evaluated in vivo for inhibition of HLE-induced hemorrhage in hamster lung at 3 microg, 30 min after administration prior to HLE; type: functional, Cricetulus griseus
How it was run: as §1

Cricetinae gen. sp. [22] = test: Compound was evaluated in vivo for inhibition of HLE-induced hemorrhage in hamster lung at 10 microg, 30 min after administration prior to HLE; type: functional, Cricetulus griseus
How it was run: as §1

Cricetinae gen. sp. [23] = test: Compound was evaluated in vivo for inhibition of HLE-induced hemorrhage in hamster lung at 200 microg, 4 hr after administration prior to HLE; type: functional, Cricetulus griseus
How it was run: as §2

Cricetinae gen. sp. [24] = test: Compound was evaluated in vivo for inhibition of HLE-induced hemorrhage in hamster lung at 200 microg, 3h after administration prior to HLE; type: functional, Cricetulus griseus
How it was run: as §2

Cricetinae gen. sp. [25] = test: Compound was evaluated in vivo for inhibition of HLE-induced hemorrhage in hamster lung at 200 microg, 1 hr after administration prior to HLE; type: functional, Cricetulus griseus
How it was run: as §2

Cricetinae gen. sp. [26] = test: Compound was evaluated in vivo for inhibition of HLE-induced hemorrhage in hamster lung at 400 microg, 5 min after administration; type: functional, Cricetulus griseus
Cricetinae gen. sp. [27] = test: Compound was evaluated in vivo for inhibition of HLE-induced hemorrhage in hamster lung at 100 microg 30 min after administration; type: functional, Cricetulus griseus
How it was run: as §1

Cricetinae gen. sp. [28] = test: Compound was evaluated in vivo for inhibition of HLE-induced hemorrhage in hamster lung at 100 microg 90 min after administration; type: functional, Cricetulus griseus
Cricetinae gen. sp. [29] = test: Compound was evaluated in vivo for inhibition of HLE-induced hemorrhage in hamster lung at 30 microg, 30 min after administration prior to HLE; type: functional, Cricetulus griseus
How it was run: as §1

Cricetinae gen. sp. [30] = test: Compound was evaluated in vivo for inhibition of HLE-induced hemorrhage in hamster lung at 100 microg 5 min after administration; type: functional, Cricetulus griseus

What does the source list for `CO[C@H]1C(=O)N2C(C(=O)N(C)Cc3ccc(C(=O)O)cc3)=C(COC(C)=O)CS(=O)(=O)[C@H]12`?
k obs / 1 [1]: 8600 M⁻¹ s⁻¹; Inhibition (Cricetinae gen. sp. [2]): 65%

Which k obs / 1 [1] does the source give for `CO[C@H]1C(=O)N2C(C(=O)N3CCC(C(=O)O)C3)=C(COC(C)=O)CS(=O)(=O)[C@H]12` (stereo partly drawn) here?
Its k obs / 1 is 1900 M⁻¹ s⁻¹.

For `CC[C@H]1C(=O)N2C(C(=O)N(C)CC(=O)O)=C(COC(C)=O)CS(=O)(=O)[C@H]12`, which k obs / 1 [1] is on record?
Its k obs / 1 is 30 M⁻¹ s⁻¹.

What about the half-life [3] of the same molecule?
Its half-life is > 50 h.

For `CO[C@H]1C(=O)N2C(C(=O)N3CCCC3)=C(CSc3nc(=O)c(=O)[nH]n3C)CS(=O)(=O)[C@H]12`, which Inhibition (Cricetinae gen. sp. [4]) is on record?
Its Inhibition is 30%.

What about the Inhibition (Cricetinae gen. sp. [5]) of the same molecule?
Its Inhibition is 50%.

And the Inhibition (Cricetinae gen. sp. [6])?
Its Inhibition is 60%.

What about the Inhibition (Cricetinae gen. sp. [7]) of the same molecule?
The Inhibition was 95%.

And the ED50 (Cricetinae gen. sp. [8])?
Its ED50 is 30 µg.

What about the k obs / 1 [1] of the same molecule?
The k obs / 1 was 13400 M⁻¹ s⁻¹.

And the half-life [3]?
Its half-life is 20 h.

What about the Inhibition (Cricetinae gen. sp. [9]) of the same molecule?
Its Inhibition is 64%.

What about the Inhibition (Cricetinae gen. sp. [10]) of the same molecule?
Its Inhibition is 88%.

What about the Inhibition (Cricetinae gen. sp. [11]) of the same molecule?
Its Inhibition is 87%.

What about the IC50 (Neutrophil elastase [12]) of the same molecule?
The IC50 was 2 µM.

And the ED50 (Cricetinae gen. sp. [13])?
The ED50 was 20 µg.

What about the T50 (Cricetinae gen. sp. [14]) of the same molecule?
The T50 was 240 min.

Which Inhibition (Cricetinae gen. sp. [15]) does the source give for `CO[C@H]1C(=O)N2C(C(=O)N(C)CC(=O)O)=C(CSc3ccccn3)CS(=O)(=O)[C@H]12` here?
The Inhibition was 76%.

And the Inhibition (Cricetinae gen. sp. [16])?
Its Inhibition is 35%.

And the Inhibition (Cricetinae gen. sp. [17])?
Its Inhibition is 46%.

What about the Ki (Neutrophil elastase [18]) of the same molecule?
The Ki was 43 µM.

For `CO[C@H]1C(=O)N2C(C(=O)N(C)CC(=O)O)=C(COC(=O)NCc3ccccc3)CS(=O)(=O)[C@H]12`, which Inhibition (Cricetinae gen. sp. [15]) is on record?
Its Inhibition is 91%.

What about the Inhibition (Cricetinae gen. sp. [16]) of the same molecule?
The Inhibition was 27%.

What about the Inhibition (Cricetinae gen. sp. [17]) of the same molecule?
The Inhibition was 93%.

And the k obs / 1 [1]?
The k obs / 1 was 600 M⁻¹ s⁻¹.

What does the source list for `CO[C@H]1C(=O)N2C(C(=O)N3CCC[C@@H]3C(=O)O)=C(COC(C)=O)CS(=O)(=O)[C@H]12`?
Ki (Neutrophil elastase [18]): 3.4 µM; half-life [3]: < 5 h

What does the source list for `CO[C@H]1C(=O)N2C(C(=O)N(C)[C@@H](C)C(=O)O)=C(COC(C)=O)CS(=O)(=O)[C@H]12`?
Inhibition (Cricetinae gen. sp. [19]): 81%; Inhibition (Cricetinae gen. sp. [15]): 96%; Inhibition (Cricetinae gen. sp. [20]): 89%; Inhibition (Cricetinae gen. sp. [21]): 50%; Inhibition (Cricetinae gen. sp. [22]): 78%; Inhibition (Cricetinae gen. sp. [23]): 21%; Inhibition (Cricetinae gen. sp. [24]): 47%; k obs / 1 [1]: 500 M⁻¹ s⁻¹; Inhibition (Cricetinae gen. sp. [25]): 94%

Which Inhibition (Cricetinae gen. sp. [26]) does the source give for `CO[C@H]1C(=O)N2C(C(=O)OC(C)(C)C)=C(COC(=O)CCC(=O)O)CS(=O)(=O)[C@H]12` here?
Its Inhibition is 98%.

What does the source list for `CC[C@H]1C(=O)N2C(C(=O)N(C)CC(=O)O)=C(COC(=O)c3ccc(C(=O)O)cc3)CS(=O)(=O)[C@H]12`?
Inhibition (Cricetinae gen. sp. [19]): 59%; Inhibition (Cricetinae gen. sp. [24]): 57%; k obs / 1 [1]: 100 M⁻¹ s⁻¹; Inhibition (Cricetinae gen. sp. [25]): 84%

For `CO[C@H]1C(=O)N2C(C(=O)N(C)CC(=O)N(C)CCC(=O)O)=C(COC(C)=O)CS(=O)(=O)[C@H]12`, which Inhibition (Cricetinae gen. sp. [15]) is on record?
Its Inhibition is 86%.

And the Inhibition (Cricetinae gen. sp. [16])?
The Inhibition was 35%.

What about the Inhibition (Cricetinae gen. sp. [17]) of the same molecule?
Its Inhibition is 77%.

And the k obs / 1 [1]?
Its k obs / 1 is 700 M⁻¹ s⁻¹.

For `CO[C@H]1C(=O)N2C(C(=O)OC(C)(C)C)=C(CSc3nc(=O)c(=O)[nH]n3C)CS(=O)(=O)[C@H]12`, which k obs / 1 [1] is on record?
Its k obs / 1 is 8600 M⁻¹ s⁻¹.

What about the Inhibition (Cricetinae gen. sp. [27]) of the same molecule?
Its Inhibition is 90%.

And the Inhibition (Cricetinae gen. sp. [28])?
Its Inhibition is 18%.

With `CO[C@H]1C(=O)N2C(C(=O)N(C)[C@H](C)C(=O)O)=C(COC(C)=O)CS(=O)(=O)[C@H]12` as the molecule, how does the Inhibition (Cricetinae gen. sp. [15]) read?
The Inhibition was 97%.

And the Inhibition (Cricetinae gen. sp. [22])?
Its Inhibition is 29%.

What about the k obs / 1 [1] of the same molecule?
The k obs / 1 was 900 M⁻¹ s⁻¹.

And the Inhibition (Cricetinae gen. sp. [29])?
The Inhibition was 90%.

With `CO[C@H]1C(=O)N2C(C(=O)OCc3ccc(C(=O)O)cc3)=C(COC(C)=O)CS(=O)(=O)[C@H]12` as the molecule, how does the Inhibition (Cricetinae gen. sp. [30]) read?
The Inhibition was 98%.

And the half-life [3]?
The half-life was 5 h.

Which k obs / 1 [1] does the source give for `CC[C@H]1C(=O)N2C(C(=O)OCc3ccc(C(=O)O)cc3)=C(COC(C)=O)CS(=O)(=O)[C@H]12` here?
Its k obs / 1 is 5700 M⁻¹ s⁻¹.

What about the half-life [3] of the same molecule?
Its half-life is 40 h.

And the Inhibition (Cricetinae gen. sp. [27])?
The Inhibition was -32%.
